Results as given in ChEMBL document CHEMBL1136729, “Synthesis of 3'- and 5'-nitrooxy pyrimidine nucleoside nitrate esters: "nitric oxide donor" agents for evaluation as anticancer and antiviral agents” (J Med Chem, 2003).
≈ marks a conversion by molar mass, not a printed value.

Columns and labels:
[1] = system: KBALB-STK; assay: In vitro cell cytotoxicity against KBALB-STK cell lines expressed in HSV-1 TK; format: functional; conditions: Mus musculus
Procedure, shortened: (§1)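 MTT assay. KBALB, KBALB-STK, 143B and 143B-LTK cells were grown in DMEM with 10% FBS; EMT-6 cells in Waymouth medium with 12.5% FBS. Cells were seeded at 8 × 10² per well and grown 24 h. Compound in DMEM was added for 3 days at 37 °C in 5% CO2, followed by MTT for 4 h, DMSO solubilisation and blank-corrected A540. CC50 is the concentration cutting A540 to 50% of control, mean of n = 6.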

[2] = Compound was tested for in vitro nitric oxide release in the presence of 18 mM L-cysteine at 1 h; format: functional
Procedure, shortened: (§2)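 Compound (2 mM stock in 0.1 M phosphate buffer pH 7.4) was mixed 1:1 with freshly made 36 mM L-cysteine in the same buffer and incubated at 37 °C for 1 or 16 h without air. The mixture was exposed to air for 10 min, then Griess reagent was added. A540 was read after 10 min. Nitrite was calculated from a 0–60 μM sodium nitrite standard curve, n = 3.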

[3] = organism: Rattus norvegicus; assay: Compound was tested for in vitro nitric oxide release in the presence of rat serum at 16 h; format: functional
Procedure, shortened: (§3)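 Compound (1 × 10⁻² M stock) was mixed 1:9 with filtered rat serum. It was incubated at 37 °C for 1 or 16 h with 0.2 U/mL Aspergillus nitrate reductase, 50 mM HEPES, 5 μM FAD and 0.1 mM NADPH. Leftover NADPH was removed with lactate dehydrogenase plus pyruvate over 10 min. Griess reagent was added and A540 read after 10 min at 25 °C. % NO release came from a nitrite standard curve, n = 3.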

[4] = Compound was tested for in vitro nitric oxide release in the presence of 18 mM L-cysteine at 16h; format: functional; procedure, shortened: as §2
[5] = organism: Rattus norvegicus; assay: Compound was tested for in vitro nitric oxide release in the presence of rat serum at 1 h; format: functional; procedure, shortened: as §3
[6] = system: 143B; assay: In vitro cell cytotoxicity against 143B-LTK cell lines expressed in HSV-1 TK; format: functional; conditions: Homo sapiens; procedure, shortened: as §1
[7] = Compound was tested for in vitro nitric oxide release in the presence of 18 mM L-cysteine at 16 h; format: functional; procedure, shortened: as §2
[8] = system: Respiratory syncytial virus; assay: Antiviral activity against respiratory syncytial virus in Hela cell cultures; format: functional, organism-based; conditions: human respiratory syncytial virus
[9] = system: Coxsackievirus B4; assay: Antiviral activity against coxsackie B4 virus; format: functional, organism-based; conditions: Enterovirus B
[10] = system: Punta Toro virus; assay: (§4) Antiviral activity against Punta toro virus in vero cell cultures; format: functional, organism-based
[11] = system: Human respirovirus 3; assay: Antiviral activity against parainfluenza-3 virus; format: functional, organism-based
[12] = system: KBALB cell line; assay: In vitro cell cytotoxicity against KBALB cell line (transformed fibroblast sarcoma cell line); format: functional; conditions: Mus musculus; procedure, shortened: as §1
[13] = system: Sindbis virus; assay: Antiviral activity against sindbus virus; format: functional, organism-based
[14] = system: Mammalian orthoreovirus 1; assay: Antiviral activity against reovirus-1; format: functional, organism-based
[15] = system: EMT6; assay: (§5) In vitro cell cytotoxicity against EMT-6 cell lines; format: functional; conditions: Mus musculus; procedure, shortened: as §1
[16] = system: 143B; assay: In vitro cell cytotoxicity against 143-B cell lines (Human osteosarcoma cell line); format: functional; procedure, shortened: as §1
[17] = system: Vaccinia virus; assay: Inhibitory activity against vaccinia virus; format: functional, organism-based; conditions: Orthopoxvirus vaccinia
[18] = system: Human alphaherpesvirus 2; assay: (§6) Inhibitory activity against herpes simplex virus […]; format: functional, organism-based
[19] = system: Human alphaherpesvirus 1; assay: as §6; format: functional, organism-based
[20] = system: Monkey; assay: as §4; format: functional, organism-based, Chlorocebus sabaeus; conditions: Cercopithecidae
[21] = as §5; format: functional; conditions: Mus musculus, EMT6; procedure, shortened: as §1
[22] = system: Human alphaherpesvirus 1; assay: Inhibitory activity against HSV-1; format: functional, organism-based
[23] = system: Human alphaherpesvirus 2; assay: Inhibitory activity against HSV-2; format: functional, organism-based

| SMILES | CC50 [1] [µM] | NO release [2] [%] | NO release [3] [%] | NO release [5] [%] | CC50 [6] [µM] | NO release [7] [%] | CC50 [12] [µM] | CC50 [16] [µM] | other results |
| --- | --- | --- | --- | --- | --- | --- | --- | --- | --- |
| Cc1cn([C@H]2C[C@H](O)[C@@H](CO[N+](=O)[O-])O2)c(=O)[nH]c1=O | 300 | 5 | 4.8 | 3.6 | – | – | – | – | NO release [4]: 59.8% |
| Cc1cn([C@H]2C[C@H](O[N+](=O)[O-])[C@@H](CO)O2)c(=O)nc1N | – | 3.8 | 59.5 | 47.1 | 1000 | 50.3 | – | – | – |
| Cc1cn([C@H]2C[C@H](O[N+](=O)[O-])[C@@H](CO)O2)c(=O)[nH]c1=O | 7000 | 4.9 | 7.4 | 7.4 | – | 53.6 | 1000 | – | IC50 [8]: > 80 µg/mL; IC50 [9]: > 80 µg/mL; IC50 [10]: > 80 µg/mL; IC50 [11]: > 80 µg/mL; IC50 [13]: > 80 µg/mL; IC50 [14]: > 80 µg/mL |
| Nc1nc(=O)n([C@H]2C[C@H](O[N+](=O)[O-])[C@@H](CO)O2)cc1I | 250 | 4 | 17.6 | 12.5 | 200 | 47.2 | 1000 | 200 | CC50 [15]: 340 µM |
| O=c1[nH]c(=O)n([C@H]2C[C@H](O[N+](=O)[O-])[C@@H](CO)O2)cc1I | 260 | 3.9 | 13.2 | 12.3 | 410 | 37.6 | 240 | 580 | IC50 [8]: > 80 µg/mL; CC50 [15]: 23 µM; IC50 [17]: 48 µg/mL (≈ 120 µM); IC50 [18]: 48 µg/mL (≈ 120 µM); IC50 [19]: 48 µg/mL (≈ 120 µM); IC50 [9]: > 80 µg/mL; IC50 [11]: > 80 µg/mL; IC50 [20]: > 80 µg/mL; IC50 [13]: > 80 µg/mL; IC50 [14]: > 80 µg/mL |
| O=c1[nH]c(=O)n([C@H]2C[C@H](O[N+](=O)[O-])[C@@H](CO)O2)cc1F | 3.5 | 0 | 6.6 | 4 | 74 | 3.8 | 8 | 2.4 | IC50 [8]: > 80 µg/mL; CC50 [21]: 6.2 µM; IC50 [9]: > 80 µg/mL; IC50 [10]: > 80 µg/mL; IC50 [11]: > 80 µg/mL; IC50 [13]: > 80 µg/mL; IC50 [14]: > 80 µg/mL |
| O=[N+]([O-])O[C@H]1CO[C@H]2[C@@H]1OC[C@H]2O[N+](=O)[O-] [ISOSORBIDE DINITRATE] | 650 | 3.5 | 2.6 | 1.9 | 700 | 24 | 970 | 600 | – |
| Nc1ccn([C@H]2C[C@H](O[N+](=O)[O-])[C@@H](CO)O2)c(=O)n1 | – | 1.5 | 20.2 | 18.8 | 200 | 17.1 | – | – | – |
| Cc1cn([C@H]2C[C@H](O)[C@@H](CO)O2)c(=O)[nH]c1=O [DOXRIBTIMINE] | 100 | – | – | – | – | – | 95 | – | CC50 [21]: 130 µM |
| O=c1[nH]c(=O)n([C@H]2C[C@H](O)[C@@H](CO[N+](=O)[O-])O2)cc1I | 250 | 3.7 | 4.7 | 3.9 | 21 | 36.4 | 340 | 340 | – |
| O=c1ccn([C@H]2C[C@H](O[N+](=O)[O-])[C@@H](CO)O2)c(=O)[nH]1 | – | 4.9 | 9 | 7.7 | 850 | – | – | – | IC50 [8]: > 80 µg/mL; IC50 [9]: > 80 µg/mL; IC50 [11]: > 80 µg/mL; IC50 [20]: > 80 µg/mL; IC50 [13]: > 80 µg/mL; IC50 [14]: > 80 µg/mL |
| O=c1[nH]c(=O)n([C@H]2C[C@H](O)[C@@H](CO)O2)cc1I [IDOXURIDINE] | 10 | – | – | – | 7400 | – | 97 | 7000 | CC50 [21]: 380 µM |
| O=c1[nH]c(=O)n([C@H]2C[C@H](O)[C@@H](CO)O2)cc1/C=C/I | – | – | – | – | – | – | – | – | IC50 [17]: 2.3 µg/mL (≈ 6.05 µM); IC50 [22]: 0.0051 µg/mL (≈ 0.0134 µM); IC50 [23]: 80 µg/mL (≈ 210 µM) |
| O=c1ccn([C@H]2C[C@H](O)[C@@H](CO[N+](=O)[O-])O2)c(=O)[nH]1 | – | 5.4 | 4.4 | 2.9 | – | 59.9 | 1000 | – | – |
| O=c1[nH]c(=O)n([C@H]2C[C@H](O)[C@@H](CO)O2)cc1F [FLOXURIDINE] | – | – | – | – | 100 | – | – | 90 | – |
